Measurements as given in publication PMC4818746 (Annals of Clinical and Translational Neurology, 2016).
Blank lines part the entries; values can stand above or below the compound they belong to.

Experiments:
LRRK2-G2019S [1] = molecular target: T1, LRRK2-G2019S (Homo sapiens, UniProt Q5S007, G2019S); assay: Filter-binding kinase assay, G2019S activity on PEPrx3; format: biochemical
Outline: (§1)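 Recombinant LRRK2 G2019S (0.8 μg) with 5 μg synthetic peptide substrate, 10 μCi [γ32P]ATP and 1X kinase buffer in 40 μL, incubated at 30°C for 20 min. 10 μL of reaction spotted onto P81 phosphocellulose disks, washed twice in 75 mmol/L phosphoric acid, then counted by liquid scintillation. Reported as mean CPM ± SEM (n = 4) of phosphorylated peptide.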

LRRK2-G2019S [2] = molecular target: T1, LRRK2-G2019S; assay: Filter-binding kinase assay, G2019S activity on LRRKtide; format: biochemical
Outline: as §1

LRRK2-G2019S [3] = molecular target: T1, LRRK2-G2019S; assay: Radiometric kinase assay, LRRK2-G2019S activity on MBP; format: biochemical; details: for reduction of p-MBP: G2019S on MBP, 2 μmol/L antioxidant, relative to vehicle control; for inhibition of p-MBP (in words): screen of 84 antioxidants, 2 μmol/L
dopaminergic neurons = details: mouse; cited from earlier work
[4] = system: ddc‐GAL4‐hLRRK2 G2019S flies; assay: Oxidative state assays; format: in vivo, Drosophila; details: 10 μmol/L in food, relative fluorescence, control 31,756 ± 4142
[5] = system: LRRK2 G2019S‐expressing transgenic flies; assay: Number of TH+ DA neurons in G2019S fly brains; format: in vivo, Drosophila; details: 10 μmol/L in diet; for increase in number of neurons in PPM3: 60 days posteclosion
Outline: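 G2019S transgenic flies (ddc-GAL4 driver) fed cornmeal food containing test compound at 10 μmol/L (DMSO) or plain food, at 25°C. Whole-mount adult brains dissected 60 days after eclosion and immunostained with rabbit anti-TH (1:200). DA neurons scored per cluster, including PPM3, by confocal microscopy. Given as mean count per cluster (n = 4; cohort of 20).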

[6] = cited from earlier work
[7] = system: LRRK2 G2019S‐expressing transgenic flies; assay: Climbing assay; format: in vivo, Drosophila; details: 10 μmol/L in diet
[8] = system: LRRK2 G2019S‐expressing transgenic flies; assay: Lifespan / survival of G2019S flies; format: in vivo, Drosophila; details: nonsignificant
Outline: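 ddc-GAL4-hLRRK2 G2019S flies raised at 25°C on cornmeal food, replaced every 2 days, either plain or with test compound in DMSO added at 10 μmol/L. Read-out is the percentage of surviving flies; n = 4 cohorts of 60.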

LRRK2-WT = LRRK2-WT (Homo sapiens, UniProt Q5S007); assay: Radiometric kinase assay, LRRK2-WT activity on MBP; format: biochemical; details: IC50 against LRRK2-WT, MBP substrate
LRRK2-WT, sequence (Q5S007 whole entry): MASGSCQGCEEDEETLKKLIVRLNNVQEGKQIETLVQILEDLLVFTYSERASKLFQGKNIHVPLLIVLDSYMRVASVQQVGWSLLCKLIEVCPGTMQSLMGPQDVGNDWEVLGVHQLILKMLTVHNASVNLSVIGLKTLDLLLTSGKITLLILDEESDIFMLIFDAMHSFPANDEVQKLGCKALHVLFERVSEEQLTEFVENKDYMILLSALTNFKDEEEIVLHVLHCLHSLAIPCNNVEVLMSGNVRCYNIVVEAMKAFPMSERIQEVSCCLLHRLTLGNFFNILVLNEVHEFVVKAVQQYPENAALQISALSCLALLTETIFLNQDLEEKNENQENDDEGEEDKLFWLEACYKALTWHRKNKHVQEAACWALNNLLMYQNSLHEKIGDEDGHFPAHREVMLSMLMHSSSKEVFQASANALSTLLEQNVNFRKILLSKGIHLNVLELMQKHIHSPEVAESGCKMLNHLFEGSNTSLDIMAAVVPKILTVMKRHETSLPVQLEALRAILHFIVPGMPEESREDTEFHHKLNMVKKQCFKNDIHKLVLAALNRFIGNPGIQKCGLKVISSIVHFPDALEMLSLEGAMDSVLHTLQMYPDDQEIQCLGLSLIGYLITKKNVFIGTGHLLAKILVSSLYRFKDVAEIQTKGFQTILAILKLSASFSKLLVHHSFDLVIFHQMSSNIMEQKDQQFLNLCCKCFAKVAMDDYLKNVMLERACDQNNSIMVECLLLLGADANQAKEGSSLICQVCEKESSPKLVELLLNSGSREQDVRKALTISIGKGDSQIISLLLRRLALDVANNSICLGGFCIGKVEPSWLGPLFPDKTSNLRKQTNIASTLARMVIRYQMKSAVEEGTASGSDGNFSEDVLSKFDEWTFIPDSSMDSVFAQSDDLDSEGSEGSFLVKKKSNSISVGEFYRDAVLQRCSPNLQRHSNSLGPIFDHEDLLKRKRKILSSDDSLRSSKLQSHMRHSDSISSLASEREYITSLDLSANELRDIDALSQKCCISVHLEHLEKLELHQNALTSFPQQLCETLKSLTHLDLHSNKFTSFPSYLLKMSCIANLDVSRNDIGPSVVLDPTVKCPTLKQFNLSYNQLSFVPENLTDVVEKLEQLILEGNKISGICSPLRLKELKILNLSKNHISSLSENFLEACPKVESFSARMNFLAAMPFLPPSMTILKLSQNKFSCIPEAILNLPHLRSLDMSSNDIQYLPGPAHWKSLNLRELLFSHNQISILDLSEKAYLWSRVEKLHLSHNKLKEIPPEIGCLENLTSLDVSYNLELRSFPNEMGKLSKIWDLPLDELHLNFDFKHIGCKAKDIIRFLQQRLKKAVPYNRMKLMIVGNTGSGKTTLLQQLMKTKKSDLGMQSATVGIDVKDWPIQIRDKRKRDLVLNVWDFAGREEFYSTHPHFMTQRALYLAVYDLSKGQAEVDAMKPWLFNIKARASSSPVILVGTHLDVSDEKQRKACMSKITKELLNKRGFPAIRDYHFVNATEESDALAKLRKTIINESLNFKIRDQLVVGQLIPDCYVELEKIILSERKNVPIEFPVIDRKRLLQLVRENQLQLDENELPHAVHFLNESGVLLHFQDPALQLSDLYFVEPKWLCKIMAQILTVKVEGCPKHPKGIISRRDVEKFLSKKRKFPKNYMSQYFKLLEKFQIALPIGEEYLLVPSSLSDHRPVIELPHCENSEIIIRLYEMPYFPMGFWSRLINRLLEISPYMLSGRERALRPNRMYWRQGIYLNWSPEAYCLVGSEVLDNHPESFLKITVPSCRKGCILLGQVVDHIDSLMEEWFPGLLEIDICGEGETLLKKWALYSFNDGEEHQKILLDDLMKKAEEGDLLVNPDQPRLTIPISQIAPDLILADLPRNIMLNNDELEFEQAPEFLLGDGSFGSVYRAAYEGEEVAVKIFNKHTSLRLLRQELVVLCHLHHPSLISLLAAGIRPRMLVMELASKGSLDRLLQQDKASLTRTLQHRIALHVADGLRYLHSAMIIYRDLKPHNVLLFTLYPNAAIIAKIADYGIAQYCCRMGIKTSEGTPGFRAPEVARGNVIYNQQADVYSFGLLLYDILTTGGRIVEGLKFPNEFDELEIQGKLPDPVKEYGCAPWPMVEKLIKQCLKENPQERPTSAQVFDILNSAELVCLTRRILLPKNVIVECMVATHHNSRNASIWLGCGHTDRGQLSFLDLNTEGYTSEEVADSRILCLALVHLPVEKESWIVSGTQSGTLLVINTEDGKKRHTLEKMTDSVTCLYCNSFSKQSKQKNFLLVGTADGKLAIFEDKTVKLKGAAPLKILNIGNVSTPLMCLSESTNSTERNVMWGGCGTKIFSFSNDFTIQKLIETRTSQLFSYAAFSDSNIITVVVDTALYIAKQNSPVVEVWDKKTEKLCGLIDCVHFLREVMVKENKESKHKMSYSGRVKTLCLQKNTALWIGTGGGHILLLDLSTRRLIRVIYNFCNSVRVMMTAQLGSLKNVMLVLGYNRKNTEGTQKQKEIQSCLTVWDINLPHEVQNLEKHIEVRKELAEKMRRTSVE

T1 sequence (Q5S007 whole entry G2019S): as the sequence (Q5S007 whole entry) above, with G2019S counted along it

Structure (SMILES): O=c1cc(-c2ccccc2)oc2cc(O)c(O)c(O)c12 [Baicalein]
kinase activity toward PEPrx3 (in words) (LRRK2-G2019S [1]): most significantly reduced
kinase activity toward LRRKtide (in words) (LRRK2-G2019S [2]): most significantly reduced

Structure (SMILES): N[C@@H](CCC(=O)N[C@@H](CS)C(=O)NCC(=O)O)C(=O)O [Glutathione]
inhibition of p-MBP (in words) (LRRK2-G2019S [3]): Weak or noninhibitory

Structure (SMILES): Cc1cc2c(C(C)C)c(O)c(O)c(C=O)c2c(O)c1-c1c(C)cc2c(C(C)C)c(O)c(O)c(C=O)c2c1O [Gossypol]
kinase activity toward PEPrx3 (in words) (LRRK2-G2019S [1]): most significantly reduced
kinase activity toward LRRKtide (in words) (LRRK2-G2019S [2]): most significantly reduced

Structure (SMILES): CC(C)(Sc1cc(C(C)(C)C)c(O)c(C(C)(C)C)c1)Sc1cc(C(C)(C)C)c(O)c(C(C)(C)C)c1 [Probucol]
decrease in lifespan [8]: 11%
inhibition of p-MBP (in words) (LRRK2-G2019S [3]): Weak or noninhibitory
viability of TH+ neurons (in words) [5]: did not improve

Structure (SMILES): CN[C@@H]1C[C@H]2O[C@@](C)([C@@H]1OC)n1c3ccccc3c3c4c(c5c6ccccc6n2c5c31)C(=O)NC4 [Staurosporine]
LRRK2 kinase activity (in words) (LRRK2-G2019S [3]; 10^−3 and 10^−1 μmol/L staurosporine, Fig. 1C): reduced kinase activity

Structure (SMILES): CC1=CC(=O)C(C(C)C)=CC1=O [Thymoquinone]
IC50 (LRRK2-G2019S [3]; IC50 against LRRK2-G2019S, MBP substrate): 125 nM
IC50 (LRRK2-WT): 673 nM
kinase activity toward PEPrx3 (in words) (LRRK2-G2019S [1]): most significantly reduced
protection of dopaminergic neurons against MPP+ (dopaminergic neurons): protect dopaminergic neurons against MPP+
level of H2O2 in brain lysates [4]: 18,445 ± 1229
increase in number of neurons in PPM3 [5]: up to 55%
kinase activity toward LRRKtide (in words) (LRRK2-G2019S [2]): most significantly reduced
crossing of the blood–brain barrier [6]: readily cross the blood–brain barrier
increase in climbing scores [7]: ≤ 17%

Structure (SMILES): CC1=C(/C=C/C(C)=C/C=C/C(C)=C/C=C/C=C(C)/C=C/C=C(C)/C=C/C2=C(C)CCCC2(C)C)C(C)(C)CCC1 [β-carotene]
inhibition of p-MBP (in words) (LRRK2-G2019S [3]): Weak or noninhibitory

Structure (SMILES): Cc1c(O)cc2c(c1C)O[C@](C)(CCC[C@H](C)CCC[C@H](C)CCCC(C)C)CC2 [γ‐Tocopherol]
reduction of p-MBP (LRRK2-G2019S [3]): ~ 90%

The next lines start with results.

reduction of p-MBP (LRRK2-G2019S [3]): ~ 90%
Structure (SMILES): COc1cc(/C=C/C(=O)CC(=O)/C=C/c2ccc(O)c(OC)c2)ccc1O [Curcumin]

kinase activity toward PEPrx3 (in words) (LRRK2-G2019S [1]): most significantly reduced
kinase activity toward LRRKtide (in words) (LRRK2-G2019S [2]): most significantly reduced
Structure (SMILES): O=c1ccc2cc(O)c(O)cc2o1 [Esculetin]
protection of dopaminergic neurons against MPP+ (dopaminergic neurons): protect dopaminergic neurons against MPP+
level of H2O2 in brain lysates [4]: 20,220 ± 1909
increase in number of neurons in PPM3 [5]: up to 55%
crossing of the blood–brain barrier [6]: readily cross the blood–brain barrier

kinase activity toward PEPrx3 (in words) (LRRK2-G2019S [1]): most significantly reduced
kinase activity toward LRRKtide (in words) (LRRK2-G2019S [2]): most significantly reduced
Structure (SMILES): Oc1cc(O)cc(/C=C/c2ccc(O)c(O)c2)c1 [Piceatannol]
level of H2O2 in brain lysates [4]: 20,061 ± 2910
increase in number of neurons in PPM3 [5]: up to 55%
increase in climbing scores [7]: up to 22%

kinase activity toward PEPrx3 (in words) (LRRK2-G2019S [1]): most significantly reduced
kinase activity toward LRRKtide (in words) (LRRK2-G2019S [2]): most significantly reduced
Structure (SMILES): O=C(/C=C/c1ccc(O)c(O)c1)O[C@H](Cc1ccc(O)c(O)c1)C(=O)O [Rosmarinic acid]

reduction of p-MBP (LRRK2-G2019S [3]): ~ 90%
Structure (SMILES): CCCCCCCCOC(=O)/C=C/c1ccc(O)c(O)c1 [n-Octyl caffeate]
